Consider 20 molecules from ChEMBL document CHEMBL1125552, “Synthesis and biological evaluation of novel potent antagonists of the bombesin/gastrin releasing peptide receptor” (1992).

Where a SMILES comes first, the peptide text is derived from it. The star is where a group is joined. X1 = CSCC[C@H](NC[C@H](CC(C)C)N*)C(N)=O; X2 = CC(=O)NC[C@H](CC(C)C)N*; For = O=C*

What all share (type): functional
Experiment [1] deals with Gastrin-releasing peptide receptor (Rattus norvegicus) (UniProt P52500). The experiment in a line: Tested for the inhibition of Bombesin-stimulated amylase release at 5 uM concentration in rat pranceatic acini. The essentials:
(§1)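 Dispersed rat pancreatic acini prepared by collagenase digestion (300 units/20 mL), washed through 4% BSA. Incubated 30 min at 37 °C under 100% oxygen in HEPES buffer (pH 7.4) with 0.5 mM CaCl₂, 1% albumin and trypsin inhibitor, with peptide plus 0.2 nM BN. Amylase (Phadebas test) released, as percent of initial acinar content, normalized to BN alone; triplicate measurements.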

Experiment [2] has the same target. The experiment in a line: Tested for the inhibition of Bombesin-stimulated amylase release at 5 uM concentration in the presence of 0.2 nM of bombesin in rat pranceatic acini. In outline: as §1
Experiment [3] shares this target. The experiment in a line: Tested for the inhibition of Bombesin-stimulated amylase release in the presence of 0.2 nM of bombesin in rat pranceatic acini. The essentials: as §1
The target is the same in experiment [4]. The experiment in a line: Tested for the inhibition of bombesin-stimulated amylase release in rat pranceatic acini. The essentials: as §1
For experiment [5] the target is unchanged. The experiment in a line: Tested for the inhibition of Bombesin-stimulated amylase release at 50 nM concentration in rat pranceatic acini. The essentials:
as §1

Experiment [6] has the same target. The experiment in a line: Tested for the inhibition of Bombesin-stimulated amylase release at 50 nM concentration in the presence of 0.2 nM of bombesin in rat pranceatic acini. In outline: as §1

Chain of Gastrin-releasing peptide receptor (Rattus norvegicus) (P52500 whole entry): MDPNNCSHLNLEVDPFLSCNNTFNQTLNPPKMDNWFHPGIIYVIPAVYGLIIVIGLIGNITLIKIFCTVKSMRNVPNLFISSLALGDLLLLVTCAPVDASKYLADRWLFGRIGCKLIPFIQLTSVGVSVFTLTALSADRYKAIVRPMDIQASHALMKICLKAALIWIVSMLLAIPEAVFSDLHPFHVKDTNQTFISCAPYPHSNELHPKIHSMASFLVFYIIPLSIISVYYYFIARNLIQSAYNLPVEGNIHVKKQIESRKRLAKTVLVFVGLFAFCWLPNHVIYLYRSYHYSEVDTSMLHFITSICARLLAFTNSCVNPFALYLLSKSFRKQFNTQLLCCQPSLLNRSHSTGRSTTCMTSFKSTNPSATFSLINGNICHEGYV

With `CN[C@@H](Cc1ccccc1)C(=O)N[C@@H](Cc1c[nH]cn1)C(=O)N[C@@H](Cc1c[nH]c2ccccc12)C(=O)N[C@@H](C)C(=O)N[C@H](C(=O)NCC(=O)N[C@@H](Cc1c[nH]cn1)C(=O)N[C@@H](CC(C)C)CN(C=O)[C@@H](CCSC)C(N)=O)C(C)C`, the Release amounted to 9% in experiment [1], 9.9% in experiment [2], 9.4% in experiment [3] and 3.5% in experiment [4].
For the molecule `CSCC[C@H](NC[C@H](CC(C)C)NC(=O)[C@H](Cc1c[nH]cn1)NC(=O)CNC(=O)[C@@H](NC(=O)[C@H](C)NC(=O)[C@H](Cc1c[nH]c2ccccc12)NC(=O)[C@H](N)Cc1ccccc1)C(C)C)C(N)=O`, the Release came out at 5.7% in experiment [1]; 13.1% in experiment [2]; 5.3% in experiment [5]; 19.6% in experiment [6]; 18.3% in experiment [3]; 5.3% in experiment [4].
Regarding `CSCC[C@H](NC[C@H](CC(C)C)NC(=O)[C@H](Cc1c[nH]cn1)NC(=O)CNC(=O)[C@@H](NC(=O)[C@H](C)NC(=O)[C@H](Cc1c[nH]c2ccccc12)NC(=O)[C@H](CC(N)=O)NC(=O)CN)C(C)C)C(N)=O`, the Release in experiment [1] was 6.5%; in experiment [2] it was 24.5%; in experiment [5], 7.6%; in experiment [6] it was 22.7%; in experiment [3], 19.3%; in experiment [4], 5.1%.
Regarding `CC(C)C[C@@H](CN[C@@H](CC(C)C)C(N)=O)NC(=O)[C@H](Cc1c[nH]cn1)NC(=O)CNC(=O)[C@@H](NC(=O)[C@H](C)NC(=O)[C@H](Cc1c[nH]c2ccccc12)NC(=O)[C@H](CCC(N)=O)NC(=O)[C@H](CC(N)=O)NC(=O)CNC(=O)[C@H](CC(C)C)NC(=O)[C@H](CCCN=C(N)N)NC(=O)[C@H](CCC(N)=O)NC(=O)[C@@H]1CCC(=O)N1)C(C)C`, the Release in experiment [1] stood at 2.7%; in experiment [2], 6.2%; in experiment [5], 3%; in experiment [6], 11.6%; in experiment [3], 17.4%; in experiment [4], 2.8%.
With `CC(=O)NC[C@H](CC(C)C)NC(=O)[C@H](Cc1c[nH]cn1)NC(=O)CNC(=O)[C@@H](NC(=O)[C@H](C)NC(=O)[C@H](Cc1c[nH]c2ccccc12)NC(=O)[C@H](CCC(N)=O)NC(=O)[C@@H](Cc1ccccc1)NC(C)=O)C(C)C`, the Release in experiment [2] was 4.3%; in experiment [6] it was 14.8%; in experiment [3] it was 16.5%; in experiment [4], 3%.
Take `CSCC[C@H](NC[C@H](CC(C)C)NC(=O)[C@H](Cc1c[nH]cn1)NC(=O)CNC(=O)[C@@H](NC(=O)[C@H](C)NC(=O)[C@H](Cc1c[nH]c2ccccc12)NC(C)=O)C(C)C)C(N)=O` (Ac-WAVGH-X1): the Release came to 4.7% in experiment [1]; 16.1% in experiment [2]; 4.7% in experiment [5]; 17.9% in experiment [6]; 17.8% in experiment [3]; 4.8% in experiment [4].
With `CC(=O)NC[C@H](CC(C)C)NC(=O)[C@H](Cc1c[nH]cn1)NC(=O)CNC(=O)[C@@H](NC(=O)[C@H](C)NC(=O)[C@H](Cc1c[nH]c2ccccc12)NC(=O)[C@H](CCC(N)=O)NC(=O)[C@H](N)Cc1ccccc1)C(C)C`, the Release was 3.6% in experiment [2], 10.3% in experiment [6], 14.6% in experiment [3] and 3.3% in experiment [4].
In the case of `CC(=O)NC[C@H](CC(C)C)NC(=O)[C@H](Cc1c[nH]cn1)NC(=O)CNC(=O)[C@@H](NC(=O)[C@H](C)NC(=O)[C@H](Cc1c[nH]c2ccccc12)NC(=O)[C@H](Cc1c[nH]cn1)NC(=O)[C@@H](N)CCC(N)=O)C(C)C` (H-QHWAVGH-X2), the Release in experiment [1] was 3.6%; in experiment [2], 8.2%; in experiment [6], 14.5%; in experiment [3], 14.4%; in experiment [4], 3.6%.
As for `CC(=O)NC[C@H](CC(C)C)NC(=O)[C@H](Cc1c[nH]cn1)NC(=O)CNC(=O)[C@@H](NC(=O)[C@H](C)NC(=O)[C@H](Cc1c[nH]c2ccccc12)NC(=O)[C@H](Cc1c[nH]cn1)NC(=O)[C@@H](Cc1ccccc1)NC(C)=O)C(C)C`, the Release in experiment [1] worked out at 3.6%; in experiment [2], 3.7%; in experiment [6], 16.7%; in experiment [3] it was 20.2%; in experiment [4], 2.9%.
With `CC(=O)NC[C@H](CC(C)C)NC(=O)[C@H](Cc1c[nH]cn1)NC(=O)CNC(=O)[C@@H](NC(=O)[C@H](C)NC(=O)[C@H](Cc1cn(C=O)c2ccccc12)NC(=O)[C@H](Cc1c[nH]cn1)NC(=O)[C@H](CCC(N)=O)NC(C)=O)C(C)C` (Ac-QHW(For)AVGH-X2), the Release was found to be 12.5% in experiment [2], 15.8% in experiment [6], 16% in experiment [3] and 3.2% in experiment [4].
In the case of `CSCC[C@@H](C(N)=O)N(C=O)C[C@H](CC(C)C)NC(=O)[C@H](Cc1c[nH]cn1)NC(=O)CNC(=O)[C@@H](NC(=O)[C@H](C)NC(=O)[C@H](Cc1c[nH]c2ccccc12)NC(=O)[C@H](Cc1c[nH]cn1)NC(=O)[C@@H](Cc1ccccc1)NC(=O)CN)C(C)C`, the Release in experiment [1] came out at 13.3%; in experiment [2] it was 11.6%; in experiment [3] it was 10.4%; in experiment [4], 3.7%.
On to `CSCC[C@@H](C(N)=O)N(C=O)C[C@H](CC(C)C)NC(=O)[C@H](Cc1c[nH]cn1)NC(=O)CNC(=O)[C@@H](NC(=O)[C@H](C)NC(=O)[C@H](Cc1c[nH]c2ccccc12)NC(=O)[C@H](Cc1c[nH]cn1)NC(=O)[C@H](N)Cc1ccccc1)C(C)C`, for which the Release came out at 10.3% in experiment [1], 13% in experiment [2], 10.4% in experiment [3] and 3.7% in experiment [4].
For `CSCC[C@@H](C(N)=O)N(C=O)C[C@H](CC(C)C)NC(=O)[C@H](Cc1c[nH]cn1)NC(=O)CNC(=O)[C@@H](NC(=O)[C@H](C)NC(=O)[C@H](Cc1c[nH]c2ccccc12)NC(=O)[C@H](Cc1c[nH]cn1)NC(=O)[C@H](CC(N)=O)NC(=O)CN)C(C)C` the same measures were 9.2%, 13.1%, 9.4% and 3.5%.
With `CC(=O)NC[C@H](CC(C)C)NC(=O)[C@H](Cc1c[nH]cn1)NC(=O)CNC(=O)[C@@H](NC(=O)[C@H](C)NC(=O)[C@H](Cc1c[nH]c2ccccc12)NC(=O)[C@H](Cc1c[nH]cn1)NC(=O)[C@H](CCC(N)=O)NC(C)=O)C(C)C` (Ac-QHWAVGH-X2), the Release in experiment [1] was determined as 3.6%; in experiment [2] it was 4%; in experiment [6], 12.2%; in experiment [3] it was 15.9%; in experiment [4], 3.1%.
With `CN[C@H](Cc1ccccc1)C(=O)N[C@@H](Cc1c[nH]cn1)C(=O)N[C@@H](Cc1c[nH]c2ccccc12)C(=O)N[C@@H](C)C(=O)N[C@H](C(=O)NCC(=O)N[C@@H](Cc1c[nH]cn1)C(=O)N[C@@H](CC(C)C)CN(C=O)[C@@H](CCSC)C(N)=O)C(C)C`, the Release in experiment [1] was determined as 9.1%; in experiment [2], 12.9%; in experiment [3], 9.4%; in experiment [4], 3.5%.
`CC(=O)NC[C@H](CC(C)C)NC(=O)[C@H](Cc1c[nH]cn1)NC(=O)CNC(=O)[C@@H](NC(=O)[C@H](C)NC(=O)[C@H](Cc1c[nH]c2ccccc12)NC(=O)[C@H](Cc1c[nH]cn1)NC(=O)[C@H](N)Cc1ccccc1)C(C)C`: the Release in experiment [1] stood at 3%; in experiment [2], 3.4%; in experiment [6] it was 9%; in experiment [3] it was 15.7%; in experiment [4] it was 3%.
With `CCCCC[C@H](CC(C)C)NC(=O)[C@H](Cc1c[nH]cn1)NC(=O)CNC(=O)[C@@H](NC(=O)[C@H](C)NC(=O)[C@H](Cc1c[nH]c2ccccc12)NC(=O)[C@@H](Cc1c[nH]cn1)NC(=O)C(C)(C)C)C(C)C`, the Release in experiment [1] was 6%; in experiment [2], 6.3%; in experiment [5], 5.1%; in experiment [6], 6.3%; in experiment [3], 17.4%; in experiment [4], 5.3%.
`CSCC[C@H](NC[C@H](CC(C)C)NC(=O)[C@H](Cc1c[nH]cn1)NC(=O)CNC(=O)[C@@H](NC(=O)[C@H](C)NC(=O)[C@@H](N)Cc1c[nH]c2ccccc12)C(C)C)C(N)=O` (H-WAVGH-X1): the Release in experiment [1] came out at 5.3%; in experiment [2], 18.1%; in experiment [5], 5.4%; in experiment [6], 20.8%; in experiment [3], 17.6%; in experiment [4] it was 4.9%.
Regarding `CN[C@H](Cc1ccccc1)C(=O)N[C@@H](Cc1c[nH]c2ccccc12)C(=O)N[C@@H](C)C(=O)N[C@H](C(=O)NCC(=O)N[C@@H](Cc1c[nH]cn1)C(=O)N[C@H](CN[C@@H](CCSC)C(N)=O)CC(C)C)C(C)C`, the Release in experiment [1] came to 12.2%; in experiment [2], 14.3%; in experiment [5] it was 7.2%; in experiment [6], 16%; in experiment [3], 21.2%; in experiment [4], 6.4%.
For `CC(=O)NC[C@H](CC(C)C)NC(=O)[C@H](Cc1c[nH]cn1)NC(=O)CNC(=O)[C@@H](NC(=O)[C@H](C)NC(=O)[C@H](Cc1cn(C=O)c2ccccc12)NC(=O)[C@H](Cc1c[nH]cn1)NC(=O)[C@H](N)Cc1ccccc1)C(C)C`, the Release came to 3.1% in experiment [1]; 4.8% in experiment [2]; 16.2% in experiment [6]; 20.3% in experiment [3]; 3.2% in experiment [4].
